Published values from different studies.
Lines come from different studies, so protocols differ.
Read-out: enzyme activity
Mode: inhibitor
DYRK1B: Dual specificity tyrosine-phosphorylation-regulated kinase 1B (DYRK1B, Homo sapiens, UniProt Q9Y463)
NUAK1: NUAK family SNF1-like kinase 1 (NUAK1, Homo sapiens, UniProt O60285)
Rock2: Rho-associated protein kinase 2 (Rock2, Rattus norvegicus, UniProt Q62868)

O=C(O)c1ccc2c(c1)nc(NCCc1cccc(Cl)c1)c1ccncc12
remaining activity (DYRK1B; radiometric; 1 µM): 112%

Cc1nn(CC(F)(F)F)cc1Nc1ncc(C2CC2)c(NCc2ccc(S(N)(=O)=O)cc2)n1
remaining activity (NUAK1; radiometric; 1 µM): 97%

CCCOc1ccc(OC)c(F)c1C(=O)c1ccc(C(=O)N[C@@H]2CNC[C@H]2NC(=O)c2ccc3[nH]ncc3c2)cc1
remaining activity (Rock2; 10 µM): -1%

COc1cccc(Nc2nc3cc(C(=O)O)ccc3c3cnccc23)c1
remaining activity (DYRK1B; radiometric; 1 µM): 35%

O=C(NCCCNc1nc(Nc2cccc(NC(=O)N3CCCC3)c2)ncc1Br)C1CCC1
remaining activity (Inhibitor of nuclear factor kappa-B kinase subunit epsilon (IKBKE, Homo sapiens, UniProt Q14164); radiometric; 1 µM): -2%

COc1cccc(CCNc2nc3cc(C(=O)O)ccc3c3cncnc23)c1
remaining activity (Dual specificity tyrosine-phosphorylation-regulated kinase 3 (DYRK3, Homo sapiens, UniProt O43781); radiometric; 1 µM): 28%

Cc1nn(CC(F)(F)F)cc1Nc1ncc(C2CC2)c(NCCCNC(=O)C2CCC2)n1
remaining activity (NUAK1; radiometric; 1 µM): 82%

Cc1ccc(C(=O)Nc2ccc(CN3CCN(C)CC3)c(C(F)(F)F)c2)cc1C#Cc1cnc2cccnn12
remaining activity (Mitogen-activated protein kinase kinase kinase 15 (MAP3K15, Homo sapiens, UniProt Q6ZN16); 23.5 nM): 67%

Cc1cnc(NC2CCOCC2)nc1-n1cnc(C(=O)NC(CN)c2cc(F)cc(Cl)c2)c1 (stereo not drawn)
remaining activity (Rock2; radiometric; 1 µM): 25%
